Measurements reported in ChEMBL document CHEMBL4706541, “Design and synthesis of 1H-indazole-3-carboxamide derivatives as potent and selective PAK1 inhibitors with anti-tumour migration and invasion activities” (Eur J Med Chem, 2020).
Active and inactive are the calls of the source. The calls are words filed in the database; no cut-off is given here.

What was measured:
[1] = target: Aurora kinase A (Homo sapiens) (UniProt O14965); test: Inhibition of AuroraA (unknown origin) assessed as residual activity at 0.1 uM preincubated for 20 min followed by [gamma33P]ATP addition and measured after 120 mins by Hotspot assay relative to control; conditions: time 140.0 min
Aurora kinase A (Homo sapiens), sequence (O14965 whole entry): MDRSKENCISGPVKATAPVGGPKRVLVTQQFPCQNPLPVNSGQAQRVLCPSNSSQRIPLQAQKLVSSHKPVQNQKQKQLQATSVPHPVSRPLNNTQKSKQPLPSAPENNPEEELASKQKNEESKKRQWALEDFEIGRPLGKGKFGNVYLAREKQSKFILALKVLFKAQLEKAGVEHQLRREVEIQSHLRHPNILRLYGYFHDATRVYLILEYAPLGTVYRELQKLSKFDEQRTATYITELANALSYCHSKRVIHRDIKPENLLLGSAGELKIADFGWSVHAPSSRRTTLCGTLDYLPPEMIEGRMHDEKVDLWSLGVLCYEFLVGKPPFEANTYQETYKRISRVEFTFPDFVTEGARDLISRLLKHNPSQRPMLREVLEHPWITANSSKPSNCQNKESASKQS
In short: (§1)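 Radiometric HotSpot kinase assay. Kinase and substrate are combined in 20 mM Hepes pH 7.5, 10 mM MgCl2, 1 mM EGTA, 0.02% Brij35, 0.02 mg/mL BSA, 0.1 mM Na3VO4, 2 mM DTT and 1% DMSO. Compound is added and preincubated 20 min at room temperature. The reaction starts with ATP plus 33P-ATP at 10 µM final and runs 120 min at 25 °C. Filter-binding read-out, given as % activity remaining versus DMSO.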

MDA-MB-231 [2] = test: Antiinvasive activity against human MDA-MB-231 cells assessed as decrease is number of penetrated cells at 0.25 to 1 uM after 24 hrs by inverted microscopic based Transwell invasion assay relative to control; format: functional; design: scale not given: the % may be the effect or the level left; conditions: dose 0.25-1 µM
In short: (§2)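 Cells grown to confluence and scratched with a sterile pipette tip, or placed at 1×10^5 cells in serum-free DMEM with 0.1% […] in the upper part of Matrigel-coated Boyden chambers over DMEM with 10% FBS. Compound treatment for 24 h at 37 °C. Read-out is wound distance from images or the count of invaded cells on the lower filter face after fixing and staining. Data given as means ± SD.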

[3] = target: T1, Serine/threonine-protein kinase PAK 1 (Homo sapiens, UniProt Q13153); test: Inhibition of PAK1 phosphorylation at ser144 residue in human MDA-MB-231 cells after 1 to 24 hrs by Western blot analysis; format: cell-based; conditions: dose 2.5-20 µM, time 1-24 hrs
T1 sequence (Q13153 whole entry): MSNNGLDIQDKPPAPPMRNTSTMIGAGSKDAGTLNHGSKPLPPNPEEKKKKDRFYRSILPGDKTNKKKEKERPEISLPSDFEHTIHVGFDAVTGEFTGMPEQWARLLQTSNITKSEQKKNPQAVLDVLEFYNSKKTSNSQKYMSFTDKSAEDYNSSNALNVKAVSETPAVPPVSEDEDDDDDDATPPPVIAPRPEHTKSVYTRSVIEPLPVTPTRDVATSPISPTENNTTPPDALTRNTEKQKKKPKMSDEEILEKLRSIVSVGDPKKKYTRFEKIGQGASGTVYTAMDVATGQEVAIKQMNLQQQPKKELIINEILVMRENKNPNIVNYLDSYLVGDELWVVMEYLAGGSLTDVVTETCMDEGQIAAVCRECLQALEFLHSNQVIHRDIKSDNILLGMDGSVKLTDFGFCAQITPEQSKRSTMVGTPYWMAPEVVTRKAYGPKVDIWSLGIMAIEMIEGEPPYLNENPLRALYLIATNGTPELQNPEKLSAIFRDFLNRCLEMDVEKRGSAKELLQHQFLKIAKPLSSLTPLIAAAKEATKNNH
In short: (§3)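 Whole-cell extracts made from 1×10^6 treated cells in RIPA buffer (50 mM Tris/HCl pH 7.4, 150 mM NaCl, 1% NP-40, 0.25% deoxycholate, 1 mM EDTA, protease inhibitors). Proteins separated by SDS-PAGE, blotted to PVDF and blocked in 5% milk in TBS-T. Membranes probed for PAK1, phospho-PAK1 Ser144, Snail and actin, with β-actin as loading control. ECL detection.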

[4] = target: Mitogen-activated protein kinase 8 (Homo sapiens) (UniProt P45983); test: Inhibition of JNK1 (unknown origin) assessed as residual activity at 0.1 uM preincubated for 20 min followed by [gamma33P]ATP addition and measured after 120 mins by Hotspot assay relative to control; conditions: time 140.0 min; in short: as §1
Mitogen-activated protein kinase 8 (Homo sapiens), sequence (P45983 whole entry): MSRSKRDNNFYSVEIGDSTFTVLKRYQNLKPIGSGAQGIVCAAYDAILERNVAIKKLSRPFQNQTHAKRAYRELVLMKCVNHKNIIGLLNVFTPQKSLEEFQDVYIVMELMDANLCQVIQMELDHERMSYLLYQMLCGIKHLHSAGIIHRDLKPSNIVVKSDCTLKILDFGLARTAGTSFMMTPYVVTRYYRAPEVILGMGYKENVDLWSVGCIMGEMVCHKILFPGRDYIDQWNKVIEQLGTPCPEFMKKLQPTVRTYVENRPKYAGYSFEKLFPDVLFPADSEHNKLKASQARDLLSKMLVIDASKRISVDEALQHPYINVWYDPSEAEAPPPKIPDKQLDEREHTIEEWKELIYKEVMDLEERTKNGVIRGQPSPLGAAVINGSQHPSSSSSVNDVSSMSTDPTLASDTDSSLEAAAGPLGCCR

[5] = target: Vascular endothelial growth factor receptor 2 (Homo sapiens) (UniProt P35968); test: Inhibition of VEGFR2 (unknown origin) assessed as residual activity at 0.1 uM preincubated for 20 min followed by [gamma33P]ATP addition and measured after 120 mins by Hotspot assay relative to control; conditions: time 140.0 min; in short: as §1
[6] = target: Serine/threonine-protein kinase PAK 4 (Homo sapiens, UniProt O96013); test: Inhibition of full length recombinant human N-terminal GST/His6-tagged PAK4 expressed in baculovirus infected sf9 insect cells using tetra LRRWSLG as substrate preincubated for 20 min followed by [gamma33P]ATP addition and measured after 120 mins by Hotspot assay
[7] = target: RAC-alpha serine/threonine-protein kinase (Homo sapiens) (UniProt P31749); test: Inhibition of AKT1 (unknown origin) assessed as residual activity at 0.1 uM preincubated for 20 min followed by [gamma33P]ATP addition and measured after 120 mins by Hotspot assay relative to control; conditions: time 140.0 min; in short: as §1
RAC-alpha serine/threonine-protein kinase (Homo sapiens), sequence (P31749 whole entry): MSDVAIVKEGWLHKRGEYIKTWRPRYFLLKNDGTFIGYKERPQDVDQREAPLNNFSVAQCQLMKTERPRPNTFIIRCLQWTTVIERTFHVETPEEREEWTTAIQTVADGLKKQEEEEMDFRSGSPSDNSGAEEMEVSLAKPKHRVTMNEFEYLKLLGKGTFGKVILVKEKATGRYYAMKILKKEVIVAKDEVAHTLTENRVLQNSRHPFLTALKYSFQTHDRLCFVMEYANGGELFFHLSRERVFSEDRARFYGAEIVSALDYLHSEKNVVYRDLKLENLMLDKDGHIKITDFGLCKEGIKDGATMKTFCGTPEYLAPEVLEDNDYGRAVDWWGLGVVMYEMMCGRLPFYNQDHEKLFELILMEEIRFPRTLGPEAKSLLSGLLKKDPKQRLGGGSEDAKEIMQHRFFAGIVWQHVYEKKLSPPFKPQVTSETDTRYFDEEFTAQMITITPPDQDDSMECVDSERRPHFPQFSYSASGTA

[8] = target: T1, Serine/threonine-protein kinase PAK 1; test: Inhibition of PAK1 in human MDA-MB-231 cells assessed as reduction in snail protein expression at 2.5 to 20 uM after 1 to 24 hrs by Western blot analysis; format: cell-based; conditions: dose 2.5-20 µM, time 1-24 hrs; in short: as §3
[9] = target: Serine/threonine-protein kinase PAK 3 (Homo sapiens) (UniProt O75914); test: Inhibtion of full length recombinant human N-terminal GST/His6-tagged PAK3 expressed in sf9 insect cells assessed as residual activity at 0.1 uM using tetra LRRWSLG as substrate preincubated for 20 min followed by [gamma33P]ATP addition and measured after 120 mins by Hotspot assay relative to control; conditions: time 140.0 min; in short: as §1
Serine/threonine-protein kinase PAK 3 (Homo sapiens), sequence (O75914 whole entry, looked up): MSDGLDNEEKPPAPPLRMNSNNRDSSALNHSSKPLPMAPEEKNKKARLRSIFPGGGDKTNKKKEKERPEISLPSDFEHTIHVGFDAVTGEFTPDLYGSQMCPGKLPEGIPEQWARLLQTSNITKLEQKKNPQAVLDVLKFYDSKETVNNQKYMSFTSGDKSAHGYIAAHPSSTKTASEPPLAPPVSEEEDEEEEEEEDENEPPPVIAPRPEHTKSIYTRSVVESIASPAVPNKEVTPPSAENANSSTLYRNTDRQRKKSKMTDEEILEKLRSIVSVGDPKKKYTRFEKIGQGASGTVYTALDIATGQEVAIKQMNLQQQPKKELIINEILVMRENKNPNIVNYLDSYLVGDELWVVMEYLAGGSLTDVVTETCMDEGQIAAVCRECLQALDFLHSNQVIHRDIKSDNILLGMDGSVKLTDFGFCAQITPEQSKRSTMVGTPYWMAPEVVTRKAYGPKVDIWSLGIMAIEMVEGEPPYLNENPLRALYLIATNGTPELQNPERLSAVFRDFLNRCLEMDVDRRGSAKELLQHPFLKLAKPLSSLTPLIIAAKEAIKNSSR

[10] = target: Tyrosine-protein kinase receptor UFO (Homo sapiens) (UniProt P30530); test: Inhibition of AXL (unknown origin) assessed as residual activity at 0.1 uM preincubated for 20 min followed by [gamma33P]ATP addition and measured after 120 mins by Hotspot assay relative to control; conditions: time 140.0 min; in short: as §1
[11] = target: Mitogen-activated protein kinase kinase kinase kinase 1 (Homo sapiens) (UniProt Q92918); test: Inhibition of MAP4K1 (unknown origin) assessed as residual activity at 0.1 uM preincubated for 20 min followed by [gamma33P]ATP addition and measured after 120 mins by Hotspot assay relative to control; conditions: time 140.0 min; in short: as §1
Mitogen-activated protein kinase kinase kinase kinase 1 (Homo sapiens), sequence (Q92918 whole entry, looked up): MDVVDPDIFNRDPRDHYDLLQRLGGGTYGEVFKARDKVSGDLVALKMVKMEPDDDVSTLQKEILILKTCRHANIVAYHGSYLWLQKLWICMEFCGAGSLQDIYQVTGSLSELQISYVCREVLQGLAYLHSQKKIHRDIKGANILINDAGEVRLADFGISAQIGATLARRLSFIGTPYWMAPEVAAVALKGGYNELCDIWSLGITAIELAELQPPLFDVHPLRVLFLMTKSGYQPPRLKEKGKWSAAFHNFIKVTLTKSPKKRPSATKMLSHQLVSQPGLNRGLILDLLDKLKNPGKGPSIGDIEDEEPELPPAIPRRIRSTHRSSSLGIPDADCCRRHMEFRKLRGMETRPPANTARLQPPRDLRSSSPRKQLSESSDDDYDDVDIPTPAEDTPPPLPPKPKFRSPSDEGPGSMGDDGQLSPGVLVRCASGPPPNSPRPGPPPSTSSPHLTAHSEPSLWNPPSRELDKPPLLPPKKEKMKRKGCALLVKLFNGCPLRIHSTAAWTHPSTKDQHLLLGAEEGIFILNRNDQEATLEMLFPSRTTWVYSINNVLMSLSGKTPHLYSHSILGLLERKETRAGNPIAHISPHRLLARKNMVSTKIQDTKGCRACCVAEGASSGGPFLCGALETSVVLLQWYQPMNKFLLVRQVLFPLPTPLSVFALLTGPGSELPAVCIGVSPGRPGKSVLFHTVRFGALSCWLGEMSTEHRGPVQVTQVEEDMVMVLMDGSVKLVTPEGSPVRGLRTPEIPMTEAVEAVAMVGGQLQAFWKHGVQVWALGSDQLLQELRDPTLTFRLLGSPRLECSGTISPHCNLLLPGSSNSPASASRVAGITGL

MDA-MB-231 [12] = test: Antimigratory activity against human MDA-MB-231 cells after 24 hrs by inverted microscopic based Wound healing assay; format: functional, cell-based; conditions: dose 0.25-1 µM; in short: as §2
[13] = target: Tyrosine-protein kinase SYK (Homo sapiens) (UniProt P43405); test: Inhibition of SYK (unknown origin) assessed as residual activity at 0.1 uM preincubated for 20 min followed by [gamma33P]ATP addition and measured after 120 mins by Hotspot assay relative to control; conditions: time 140.0 min; in short: as §1
[14] = target: ALK tyrosine kinase receptor (Homo sapiens) (UniProt Q9UM73); test: Inhibition of ALK (unknown origin) assessed as residual activity at 0.1 uM preincubated for 20 min followed by [gamma33P]ATP addition and measured after 120 mins by Hotspot assay relative to control; conditions: time 140.0 min; in short: as §1
ALK tyrosine kinase receptor (Homo sapiens), sequence (Q9UM73 19-1620 limits assumed): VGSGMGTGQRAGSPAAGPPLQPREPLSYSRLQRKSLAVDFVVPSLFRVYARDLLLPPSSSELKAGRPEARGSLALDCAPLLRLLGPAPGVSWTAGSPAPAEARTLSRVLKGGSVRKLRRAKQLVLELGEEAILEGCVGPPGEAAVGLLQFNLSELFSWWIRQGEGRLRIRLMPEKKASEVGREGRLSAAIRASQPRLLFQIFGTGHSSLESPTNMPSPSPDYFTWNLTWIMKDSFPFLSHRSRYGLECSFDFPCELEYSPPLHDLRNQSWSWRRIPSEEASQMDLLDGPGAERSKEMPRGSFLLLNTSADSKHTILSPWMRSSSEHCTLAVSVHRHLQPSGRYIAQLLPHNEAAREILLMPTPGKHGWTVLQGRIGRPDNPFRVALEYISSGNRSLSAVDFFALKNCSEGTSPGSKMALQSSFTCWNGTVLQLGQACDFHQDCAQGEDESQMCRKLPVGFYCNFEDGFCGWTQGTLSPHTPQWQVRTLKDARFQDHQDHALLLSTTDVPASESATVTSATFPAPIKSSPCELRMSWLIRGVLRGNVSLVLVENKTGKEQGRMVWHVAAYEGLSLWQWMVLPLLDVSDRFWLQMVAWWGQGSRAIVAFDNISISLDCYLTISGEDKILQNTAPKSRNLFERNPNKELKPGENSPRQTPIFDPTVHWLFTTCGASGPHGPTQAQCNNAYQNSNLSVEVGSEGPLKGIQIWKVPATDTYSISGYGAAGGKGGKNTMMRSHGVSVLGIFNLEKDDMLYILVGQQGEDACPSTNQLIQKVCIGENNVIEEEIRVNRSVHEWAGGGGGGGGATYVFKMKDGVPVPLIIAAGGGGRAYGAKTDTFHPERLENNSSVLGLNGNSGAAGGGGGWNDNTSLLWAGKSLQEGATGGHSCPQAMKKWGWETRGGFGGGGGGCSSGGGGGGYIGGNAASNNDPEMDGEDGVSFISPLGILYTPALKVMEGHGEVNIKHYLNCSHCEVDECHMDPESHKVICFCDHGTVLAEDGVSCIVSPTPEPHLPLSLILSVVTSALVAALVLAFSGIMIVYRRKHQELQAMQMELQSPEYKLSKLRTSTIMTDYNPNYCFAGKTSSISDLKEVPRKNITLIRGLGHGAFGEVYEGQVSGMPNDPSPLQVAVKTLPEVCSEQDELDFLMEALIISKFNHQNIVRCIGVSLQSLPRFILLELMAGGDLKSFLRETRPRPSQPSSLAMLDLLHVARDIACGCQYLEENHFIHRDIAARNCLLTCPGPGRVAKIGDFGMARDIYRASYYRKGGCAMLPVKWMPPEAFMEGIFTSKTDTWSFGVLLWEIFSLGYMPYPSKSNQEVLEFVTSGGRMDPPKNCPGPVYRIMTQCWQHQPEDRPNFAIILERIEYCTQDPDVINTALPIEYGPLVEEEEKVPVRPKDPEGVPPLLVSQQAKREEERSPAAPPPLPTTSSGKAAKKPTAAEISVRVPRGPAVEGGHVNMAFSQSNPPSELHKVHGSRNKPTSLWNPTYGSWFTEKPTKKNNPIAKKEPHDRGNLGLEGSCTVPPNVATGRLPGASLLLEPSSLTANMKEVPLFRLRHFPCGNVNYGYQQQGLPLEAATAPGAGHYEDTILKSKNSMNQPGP

Activity [1]: 87.8% | inhibition [3]: Dose-dependent effect | Activity [4]: 72.8% | Activity [5]: 92.4% | IC50 [6]: > 10 µM | Activity [7]: 98.8% | inhibition [8]: Active | Activity [9]: 33.9% | Activity [10]: 88.4% | Activity [11]: 89.6% | Activity [13]: 94.2% | Activity [14]: 97%
SMILES: Cc1cccn(-c2ccc(-c3ccc4c(C(=O)NCc5ccncc5)n[nH]c4c3)c(Cl)c2)c1=O
Activity (MDA-MB-231 [2]): <40% | Activity (MDA-MB-231 [12]): Dose-dependent effect
